Reference: ChEMBL document CHEMBL1641377, “Discovery of novel, potent, selective, and orally active human glucagon receptor antagonists containing a pyrazole core” (Bioorg Med Chem Lett, 2011)
Calls of active or inactive are those of the source. The rule behind the calls is not given here.

Assays:
Glucagon receptor = Glucagon receptor (Homo sapiens, UniProt P47871); test: Displacement of [125I]glucagon from human GCGR expressed in CHO cells; format: cell-based
Outline: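 Binding inhibition of 125I-glucagon to human GCGR expressed in CHO cell membranes; IC50 reported, n given where replicated.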

Mus musculus [1] = test: Antidiabetic activity in transgenic mouse expressing human GCGR assessed as inhibition of glucagon-induced blood glucose excursion at 30 mg/kg, po administered 60 mins before glucagon challenge measured after 48 mins; format: functional, organism-based; design: dose 30 mg/kg
Outline: (§1)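 hGCGR transgenic mice (only functional receptor is human GCGR), 9 per group, given compound orally, then glucagon 15 µg/kg IP 60 min later (one arm dosed 30 mpk three hours before challenge); blood glucose monitored at 12, 24, 36 and 48 min after glucagon.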

Mus musculus [2] = test: Antidiabetic activity in transgenic mouse expressing human GCGR assessed as inhibition of glucagon-induced blood glucose excursion at 10 mg/kg, po administered 60 mins before glucagon challenge measured after 48 mins; format: functional, organism-based; design: dose 10 mg/kg; outline: as §1
[3] = Drug level in blood of transgenic mouse expressing human GCGR at 10 mg/kg, po after 120 mins; format: ADME, organism-based; design: dose 10 mg/kg, route oral; conditions: read-out: Drug uptake
Outline: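 Blood drug concentration sampled in hGCGR transgenic mice during the oral glucagon-challenge pharmacodynamic assay at 45 and 120 min post dose, 10 and 30 mpk groups, n = 3 per group.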

[4] = biological target: Glucagon-like peptide 1 receptor (Homo sapiens, UniProt P43220); test: Antagonist activity at human GLP1R expressed in CHO cells assessed as inhibition of glucagon-induced cAMP accumulation; format: functional, cell-based
[5] = biological target: Pituitary adenylate cyclase-activating polypeptide type I receptor (Homo sapiens, UniProt P41586); test: Antagonist activity at human PACAPR1 expressed in CHO cells assessed as inhibition of glucagon-induced cAMP accumulation; format: functional, cell-based
Oryctolagus cuniculus = species: Oryctolagus cuniculus; test: Binding affinity to DLZ-sensitive rabbit calcium channel up to 10 uM
Canis familiaris [6] = test: Cardiotoxicity in dog assessed as effect on cardiovascular parameters at 1 to 10 mg/kg, iv after 30 mins; format: toxicity, organism-based, Canis lupus familiaris, Heart; design: dose 1-10 mg/kg, route intravenous; conditions: in vivo, 0.5 h
[7] = Plasma concentration in dog at 1 to 10 mg/kg, iv after 30 mins; format: ADME, organism-based, Canis lupus familiaris; design: dose 1-10 mg/kg, route intravenous
Cytochrome P450 2D6 = Cytochrome P450 2D6 (Homo sapiens, UniProt P10635); test: Inhibition of CYP2D6; format: ADME
Cytochrome P450 2C8 = biological target: T1, Cytochrome P450 2C8 (Homo sapiens, UniProt P10632); test: Inhibition of CYP2C8; format: ADME
T1 sequence (P10632 whole entry): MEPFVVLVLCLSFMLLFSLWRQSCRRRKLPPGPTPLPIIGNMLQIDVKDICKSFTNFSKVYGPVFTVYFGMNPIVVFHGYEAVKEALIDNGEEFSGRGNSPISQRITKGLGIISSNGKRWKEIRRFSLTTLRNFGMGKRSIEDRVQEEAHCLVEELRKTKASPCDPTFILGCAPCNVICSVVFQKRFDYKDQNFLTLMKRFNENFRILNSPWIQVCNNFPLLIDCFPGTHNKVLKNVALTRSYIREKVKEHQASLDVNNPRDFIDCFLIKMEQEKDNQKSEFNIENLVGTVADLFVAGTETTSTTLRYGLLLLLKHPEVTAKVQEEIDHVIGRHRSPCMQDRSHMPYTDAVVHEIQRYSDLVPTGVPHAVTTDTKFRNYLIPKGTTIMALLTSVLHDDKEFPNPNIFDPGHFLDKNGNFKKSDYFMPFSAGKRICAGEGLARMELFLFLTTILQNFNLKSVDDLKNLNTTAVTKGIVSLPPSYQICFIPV

Cytochrome P450 2C9 = Cytochrome P450 2C9 (Homo sapiens, UniProt P11712); test: Inhibition of CYP2C9; format: ADME
Mus musculus [8] = test: In vivo occupancy of human GCGR transfected in mouse at 30 mg/kg, po after 1 hr; format: functional
Outline: (§2)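 In vivo receptor occupancy measured in hGCGR transgenic mice after oral dosing, at 1 h post-dose (30 and 10 mpk) and in a separate experiment at 1, 3 and 8 h after 10 mpk.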

Mus musculus [9] = test: In vivo occupancy of human GCGR transfected in mouse at 10 mg/kg, po after 1 hr; format: functional; outline: as §2
Mus musculus [10] = test: Antihyperglycemic activity in streptozotocin-induced diabetes mouse model assessed as decrease in blood glucose AUC level at 10 mg/kg, po after 4 weeks; format: functional; conditions: 672 h
Outline: (§3)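 Diabetic model: hGCGR transgenic mice on high-fat diet for eight weeks, streptozotocin-treated during the last four weeks; single oral dose, blood glucose AUC over 2–6 h measured.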

Mus musculus [11] = test: Antihyperglycemic activity in streptozotocin-induced diabetes mouse model assessed as decrease in blood glucose AUC level at 30 mg/kg, po after 4 weeks; format: functional; conditions: 672 h; outline: as §3
[12] = Blood clearance in mouse at 1 mg/kg, iv and 2 mg/kg, po; format: ADME, organism-based
[13] = Plasma clearance in rat at 1 mg/kg, iv and 2 mg/kg, po; format: ADME, organism-based
[14] = Plasma clearance in rhesus monkey at 0.5 mg/kg, iv and 2 mg/kg, po; format: ADME, organism-based, Macaca mulatta
[15] = Volume of distribution at steady state in mouse at 1 mg/kg, iv and 2 mg/kg, po; format: ADME, organism-based; conditions: in vivo, read-out: Vdss
[16] = Volume of distribution at steady state in dog at 0.5 mg/kg, iv and 2 mg/kg, po; format: ADME, organism-based, Canis lupus familiaris; conditions: in vivo, read-out: Vdss
[17] = Volume of distribution at steady state in rhesus monkey at 0.5 mg/kg, iv and 2 mg/kg, po; format: ADME, organism-based, Macaca mulatta; conditions: in vivo, read-out: Vdss
[18] = Half life in rat at 1 mg/kg, iv and 2 mg/kg, po; format: ADME, organism-based; conditions: in vivo
Mus musculus [19] = test: Dose normalized AUC in mouse at 2 mg/kg, po; format: ADME, organism-based; design: dose 2 mg/kg, route oral; conditions: in vivo
Rattus norvegicus = test: Dose normalized AUC in rat at 2 mg/kg, po; format: ADME, organism-based; design: dose 2 mg/kg, route oral; conditions: in vivo
Canis familiaris [20] = test: Dose normalized AUC in dog at 2 mg/kg, po; format: ADME, organism-based, Canis lupus familiaris; design: dose 2 mg/kg, route oral; conditions: in vivo
Rhesus monkey [21] = test: Dose normalized AUC in rhesus monkey at 2 mg/kg, po; format: ADME, organism-based, Macaca mulatta; design: dose 2 mg/kg, route oral; conditions: in vivo
[22] = Cmax in dog at 2 mg/kg, po; format: ADME, organism-based, Canis lupus familiaris; design: dose 2 mg/kg, route oral; conditions: in vivo
[23] = Bioavailability in dog at 0.5 mg/kg, iv and 2 mg/kg, po; format: ADME, organism-based, Canis lupus familiaris; conditions: in vivo
Uncharacterized protein = Uncharacterized protein (Canis lupus familiaris, UniProt A0A8I3N355); test: Antagonist activity at dog GCGR assessed as inhibition of glucagon-induced cAMP accumulation; format: functional
[24] = Antagonist activity at rhesus monkey GCGR assessed as inhibition of glucagon-induced cAMP accumulation; format: functional, Macaca mulatta
Rhesus monkey [25] = test: Antidiabetic activity in rhesus monkey assessed as inhibition of glucagon-induced blood glucose excursion at 1 to 10 mg/kg, po administered 4 hrs before glucagon challenge measured after 4 hrs; format: functional, organism-based; conditions: Macaca mulatta
Outline: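 Overnight-fasted rhesus monkeys dosed with vehicle or compound 4 h before challenge; glucagon 15 µg/kg im at time zero, plasma glucose monitored every 10 min and expressed as change from time zero per group.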

[26] = Plasma concentration in rhesus monkey at 1 mg/kg, po after 4 hrs; format: ADME, organism-based, Macaca mulatta; design: dose 1 mg/kg, route oral
Outline: (§4)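 Overnight-fasted rhesus monkeys received the oral dose 4 h before the glucagon challenge (15 µg/kg im, time zero). Plasma drug level was sampled at the time of the challenge (t = 0, n = 4). Plasma glucose was then followed every 10 min and expressed as the change from time zero.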

[27] = Plasma concentration in rhesus monkey at 10 mg/kg, po after 4 hrs; format: ADME, organism-based, Macaca mulatta; design: dose 10 mg/kg, route oral; outline: as §4

Chain of Cytochrome P450 2D6 (P10635 whole entry): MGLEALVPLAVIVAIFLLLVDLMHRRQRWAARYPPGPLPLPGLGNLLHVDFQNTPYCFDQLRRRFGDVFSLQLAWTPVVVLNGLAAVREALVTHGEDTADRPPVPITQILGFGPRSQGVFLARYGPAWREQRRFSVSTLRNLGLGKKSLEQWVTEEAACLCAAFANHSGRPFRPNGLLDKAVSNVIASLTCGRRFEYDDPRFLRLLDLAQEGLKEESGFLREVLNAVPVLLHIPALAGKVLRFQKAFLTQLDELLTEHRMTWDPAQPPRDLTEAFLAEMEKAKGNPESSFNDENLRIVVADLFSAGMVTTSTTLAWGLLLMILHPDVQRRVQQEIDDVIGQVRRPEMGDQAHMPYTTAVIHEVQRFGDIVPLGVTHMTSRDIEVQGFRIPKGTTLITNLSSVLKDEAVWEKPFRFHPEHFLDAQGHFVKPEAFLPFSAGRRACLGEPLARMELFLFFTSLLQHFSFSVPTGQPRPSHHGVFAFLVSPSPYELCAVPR
Chain of Glucagon-like peptide 1 receptor (P43220 whole entry): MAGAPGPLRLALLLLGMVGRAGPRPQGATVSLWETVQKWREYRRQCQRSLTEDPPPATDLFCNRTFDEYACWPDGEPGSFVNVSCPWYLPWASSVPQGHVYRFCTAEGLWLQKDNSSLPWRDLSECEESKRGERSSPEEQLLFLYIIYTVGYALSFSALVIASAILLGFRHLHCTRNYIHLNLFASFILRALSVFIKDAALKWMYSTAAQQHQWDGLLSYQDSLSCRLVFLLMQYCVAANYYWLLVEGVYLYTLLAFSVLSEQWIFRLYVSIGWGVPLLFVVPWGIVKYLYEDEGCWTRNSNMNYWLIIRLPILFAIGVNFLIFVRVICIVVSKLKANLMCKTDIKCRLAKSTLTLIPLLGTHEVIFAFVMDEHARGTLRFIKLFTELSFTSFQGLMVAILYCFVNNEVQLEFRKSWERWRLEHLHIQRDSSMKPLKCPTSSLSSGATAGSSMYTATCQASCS
Chain of Glucagon receptor (P47871 whole entry): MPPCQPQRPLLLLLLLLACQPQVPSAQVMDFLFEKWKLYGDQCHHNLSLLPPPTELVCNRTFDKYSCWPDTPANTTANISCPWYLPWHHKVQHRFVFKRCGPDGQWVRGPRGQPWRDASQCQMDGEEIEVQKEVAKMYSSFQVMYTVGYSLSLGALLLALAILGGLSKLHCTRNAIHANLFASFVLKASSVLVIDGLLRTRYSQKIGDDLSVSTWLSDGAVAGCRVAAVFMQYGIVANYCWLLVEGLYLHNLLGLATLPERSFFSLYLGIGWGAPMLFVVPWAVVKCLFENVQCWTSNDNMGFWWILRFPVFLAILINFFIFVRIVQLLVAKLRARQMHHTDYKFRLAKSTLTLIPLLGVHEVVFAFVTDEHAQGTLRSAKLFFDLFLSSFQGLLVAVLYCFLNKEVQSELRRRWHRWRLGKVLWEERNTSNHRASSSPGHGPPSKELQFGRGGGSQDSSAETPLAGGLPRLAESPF
Chain of Pituitary adenylate cyclase-activating polypeptide type I receptor (P41586 whole entry): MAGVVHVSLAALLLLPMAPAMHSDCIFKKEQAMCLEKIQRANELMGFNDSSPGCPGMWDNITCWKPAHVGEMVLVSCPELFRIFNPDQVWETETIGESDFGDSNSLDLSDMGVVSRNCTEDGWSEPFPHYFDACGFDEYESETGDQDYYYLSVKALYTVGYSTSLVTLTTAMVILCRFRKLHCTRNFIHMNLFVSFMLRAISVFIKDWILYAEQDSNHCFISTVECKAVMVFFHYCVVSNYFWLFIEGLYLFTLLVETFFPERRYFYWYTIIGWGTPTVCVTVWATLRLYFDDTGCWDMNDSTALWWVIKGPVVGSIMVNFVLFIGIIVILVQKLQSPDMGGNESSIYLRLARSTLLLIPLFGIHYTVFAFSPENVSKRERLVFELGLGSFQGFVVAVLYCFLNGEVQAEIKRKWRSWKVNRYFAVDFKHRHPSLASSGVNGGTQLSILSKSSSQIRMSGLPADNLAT
Chain of Cytochrome P450 2C9 (P11712 whole entry): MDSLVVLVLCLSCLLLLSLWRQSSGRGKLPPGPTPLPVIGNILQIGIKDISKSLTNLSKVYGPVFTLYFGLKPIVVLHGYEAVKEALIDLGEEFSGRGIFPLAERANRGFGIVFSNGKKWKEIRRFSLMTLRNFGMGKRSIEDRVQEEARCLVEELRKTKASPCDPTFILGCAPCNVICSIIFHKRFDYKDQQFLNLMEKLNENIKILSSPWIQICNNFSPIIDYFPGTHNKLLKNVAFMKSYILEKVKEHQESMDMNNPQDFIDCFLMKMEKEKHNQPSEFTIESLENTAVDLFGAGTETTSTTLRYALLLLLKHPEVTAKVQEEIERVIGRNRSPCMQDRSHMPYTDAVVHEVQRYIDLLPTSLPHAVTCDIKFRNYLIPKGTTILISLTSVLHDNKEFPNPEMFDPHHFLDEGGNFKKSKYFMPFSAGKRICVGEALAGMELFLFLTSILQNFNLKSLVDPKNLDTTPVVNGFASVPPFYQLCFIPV
Chain of Uncharacterized protein (A0A8I3N355 whole entry): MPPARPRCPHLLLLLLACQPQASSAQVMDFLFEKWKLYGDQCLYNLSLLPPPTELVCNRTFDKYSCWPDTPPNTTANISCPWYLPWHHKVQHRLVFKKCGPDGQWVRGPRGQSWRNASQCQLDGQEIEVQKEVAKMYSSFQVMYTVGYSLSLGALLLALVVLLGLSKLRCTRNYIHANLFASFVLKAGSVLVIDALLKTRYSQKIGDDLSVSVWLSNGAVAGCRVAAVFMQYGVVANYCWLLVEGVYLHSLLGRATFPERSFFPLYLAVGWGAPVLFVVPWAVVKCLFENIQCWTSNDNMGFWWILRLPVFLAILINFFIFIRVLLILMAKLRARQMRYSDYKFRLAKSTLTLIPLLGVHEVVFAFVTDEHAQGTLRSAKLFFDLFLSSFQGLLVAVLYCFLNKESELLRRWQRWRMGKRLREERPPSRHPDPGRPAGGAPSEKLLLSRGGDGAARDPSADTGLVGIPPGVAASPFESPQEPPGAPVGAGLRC

**Q.** Which IC50 (Glucagon receptor) does the source give for `O=C(O)CCNC(=O)c1ccc(Cn2nc(-c3cc(Cl)cc(Cl)c3)cc2-c2ccc(OC(F)(F)F)cc2)cc1` here?
**A.** 0.084 µM

**Q.** What about the inhibition (Mus musculus [1]) of the same compound?
**A.** Active

**Q.** What about the inhibition (Mus musculus [2]) of the same compound?
**A.** Active

**Q.** What about the concentration at 2 h [3] of the same compound?
**A.** 3.35 µM

**Q.** What about the IC50 [4] of the same compound?
**A.** > 10 µM

**Q.** And the IC50 [5]?
**A.** > 7 µM

**Q.** And the Activity (Oryctolagus cuniculus)?
**A.** inactive

**Q.** And the Activity (Canis familiaris [6])?
**A.** Non-toxic

**Q.** And the concentration at 0.5 h [7]?
**A.** 96 µM

**Q.** And the IC50 (Cytochrome P450 2D6)?
**A.** > 100 µM

**Q.** And the IC50 (Cytochrome P450 2C8)?
**A.** 19 µM

**Q.** What about the IC50 (Cytochrome P450 2C9) of the same compound?
**A.** 5.8 µM

**Q.** What about the Activity (Mus musculus [8]) of the same compound?
**A.** 87%

**Q.** What about the Activity (Mus musculus [9]) of the same compound?
**A.** 51%

**Q.** What about the inhibition in vivo at 10 mg/kg (Mus musculus [10]) of the same compound?
**A.** 27%

**Q.** What about the inhibition in vivo at 30 mg/kg (Mus musculus [11]) of the same compound?
**A.** 37%

**Q.** What about the clearance [12] of the same compound?
**A.** 6.1 mL/min/kg

**Q.** What about the clearance [13] of the same compound?
**A.** 1.6 mL/min/kg

**Q.** And the clearance [14]?
**A.** 0.68 mL/min/kg

**Q.** What about the Vd [15] of the same compound?
**A.** 1.1 L/kg

**Q.** What about the Vd [16] of the same compound?
**A.** 0.14 L/kg

**Q.** And the Vd [17]?
**A.** 0.55 L/kg

**Q.** What about the half-life [18] of the same compound?
**A.** 6.5 h

**Q.** And the AUC (Mus musculus [19])?
**A.** 0.73 µM·kg·h/mg

**Q.** And the AUC (Rattus norvegicus)?
**A.** 11 µM·kg·h/mg

**Q.** What about the AUC (Canis familiaris [20]) of the same compound?
**A.** 27 µM·kg·h/mg

**Q.** What about the AUC (Rhesus monkey [21]) of the same compound?
**A.** 30 µM·kg·h/mg

**Q.** What about the Cmax [22] of the same compound?
**A.** 7.7 µM

**Q.** And the bioavailability [23]?
**A.** 46%

**Q.** And the IC50 (Uncharacterized protein)?
**A.** 0.4 µM

**Q.** And the IC50 [24]?
**A.** 0.14 µM

**Q.** And the inhibition (Rhesus monkey [25])?
**A.** Active

**Q.** And the concentration at 4 h [26]?
**A.** 0.6 µM

**Q.** And the concentration at 4 h [27]?
**A.** 8.8 µM
